Bioassay records from PubChem.
CYP2C19 activ: human CYP2C19 activators, primary screen, biochemical, luminescence | recombinant CYP2C19, luciferin-H EGE luminescence; stronger effect = higher value; 0 = fully inhibited enzyme, 1 = untreated enzyme | activation factor at 5 µM | 96,000 tested, under 10 active | AID 1025, 2008;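 active = activation factor of at least 2 at 5 µM in the primary screen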
Target sequence (P33261 whole entry, looked up): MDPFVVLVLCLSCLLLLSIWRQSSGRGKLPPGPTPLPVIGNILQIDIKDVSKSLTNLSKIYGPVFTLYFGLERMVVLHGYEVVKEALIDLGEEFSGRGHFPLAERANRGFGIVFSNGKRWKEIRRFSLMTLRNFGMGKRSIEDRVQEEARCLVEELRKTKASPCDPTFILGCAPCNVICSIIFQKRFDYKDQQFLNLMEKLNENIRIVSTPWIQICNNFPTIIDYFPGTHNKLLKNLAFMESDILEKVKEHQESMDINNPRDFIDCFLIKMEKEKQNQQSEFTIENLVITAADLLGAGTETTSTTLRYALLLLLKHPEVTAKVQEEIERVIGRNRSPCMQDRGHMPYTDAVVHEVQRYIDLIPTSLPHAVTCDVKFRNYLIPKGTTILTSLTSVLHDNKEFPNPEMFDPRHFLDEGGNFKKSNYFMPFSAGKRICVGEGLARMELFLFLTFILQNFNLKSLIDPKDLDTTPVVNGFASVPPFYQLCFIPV
CYP2C9 act: human CYP2C9 activators, primary screen, biochemical, luminescence. Cytochrome P450 2C9 (Homo sapiens), P11712. recombinant CYP2C9, luciferin-H conversion; stronger effect = higher value; factor 1 = untreated enzyme, 0 = blocked. activation factor at 5 µM. 96,000 compounds, 1.4% hits. AID 1024, 2008;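 active = activation factor of 2 or more for CYP2C9 at a 5 µM dose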
tolC growth inh: growth inhibitors of E. coli tolC mutant, primary screen, strain BW25113 ΔtolC::kan, 384-well. OD615. growth inhibition, % at 10 µM (by protocol). 65,000 compounds, 2.2% hits;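 active = growth inhibition at or above a cutoff equal to the mean over every tested compound plus 3 SD, cut at about 60% in these data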;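 also: growth measured after 20 h incubation at 37 °C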
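System: E. coli ΔtolC::kan strain BW25113; Buffer or medium: LB broth supplemented with 50 µg/mL kanamycin; Compound: 10 µM final, single dose; Incubation: bacterial growth with compound for 20 h at 37 °C; Signal: A615 absorbance measurement; Evaluation: growth inhibition in percent.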
CYP2C9 inh: blockers of cytochrome P450 2C9 activity – biochemical, luminescence, ADME assay, primary screen; 96,000 compounds, 20% hits; CYP2C9 Supersomes, luciferin-H conversion; inhibition, % at 5 µM;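 active = blocking of liver enzyme CYP2C9 beyond about 50% at 5 µM, limit read from the data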
Ecoli WT expand: growth inhibitors of wild-type E. coli, primary screen, strain BW25113, expanded library, OD600. OD600 absorbance. growth inhibition, % at 100 µM. 98,000 compounds, 0.15% hits. AID 710, 2007;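 active = growth inhibition above about 50% at one test dose, limit read from the data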;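 also: growth measured after 20 h incubation at 37 °C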
CYP2C19 inhib: blockers of cytochrome P450 2C19 activity – biochemical, luminescence, ADME assay, primary screen; CYP2C19 Supersomes, luciferin-H EGE luminescence, 30 min; inhibition, % at 5 µM; 96,000 compounds, 21% hits;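 active = CYP2C19 inhibition above a set limit at 5 µM in the primary screen, cut at about 50% in these data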
Numbers stand for hits; i = inactive; nt = not tested or not shown. Shown are actives, neighbours in structure and some others; about 29% of the full set was active somewhere.

SMILES	CYP2C19 activ	CYP2C9 act	tolC growth inh	CYP2C9 inh	Ecoli WT expand	CYP2C19 inhib
O=C(NCc1ccco1)c1ccc(Cn2c(=O)c3ccccc3n(Cc3cccc(F)c3)c2=O)cc1	i	i	nt	60.8	i	80.3
CCC(c1nnnn1C(C)(C)CC)N(CCCO)Cc1cc2cccc(C)c2[nH]c1=O (stereo not drawn)	i	i	i	75	i	71
CCOc1ccc(NC(=O)CCN2CCN(S(=O)(=O)c3ccc(Cl)cc3)CC2)cc1	i	i	nt	73	i	72
O=C(NCCCN1CCOCC1)c1cc2ccccc2o1	i	i	nt	i	i	i
O=C(/C=C/C=C/c1ccccc1)CC1(O)C(=O)N(CCc2ccccc2)c2ccccc21 (stereo not drawn)	i	i	nt	i	i	i
Cc1cc(C)nc(Sc2ccc3nnc(C(F)(F)C(F)(F)C(F)(F)F)n3n2)n1	i	i	i	63.4	i	58.1
COc1ccccc1NC(=O)N1CCN(c2ccccn2)CC1	i	i	i	i	i	i
COc1cc(C(=O)NCCc2nc3ccccc3n2C)cc(OC)c1OC	nt	nt	i	nt	nt	nt
COc1ccccc1C(c1nnnn1C1CCCC1)N1CCN2CCCC2C1 (stereo not drawn)	i	i	i	85	i	i
COc1ccc(C(=O)/C=C/Nc2ccc([N+](=O)[O-])cc2C)cc1OC	i	i	nt	i	i	60
O=C(O)c1ccc(CSCc2c(F)cccc2Cl)o1	i	i	i	i	i	i
Cc1nn(C(=O)c2ccccc2)c2c1C(=O)CC(C)(C)C2	i	i	i	69	i	80
COc1ccccc1-n1cnnc1SCc1csc(-c2ccccc2)n1	i	i	nt	i	i	i
COc1ccc(C(=O)Nc2ccc(S(=O)(=O)N3CCOCC3)cc2)cc1OC	i	i	i	i	i	i
Cc1cc(N2CCCCC2)nc(SCc2ccc(C#N)cc2)n1	i	i	78	63	i	i
O=C(C1CC1)N1CCN=C1SCc1ccccc1Cl	i	i	i	i	i	98
CCCCOc1ccccc1NC(=O)c1ccc(=O)[nH]c1	i	i	i	i	i	i
CCOC(=O)c1ccc(NC(=O)CSc2nnc(-c3ccncc3)n2C)cc1	i	i	i	72.8	i	69.4
CCn1c(SCc2ccc(C#N)cc2)nnc1-c1cccc(Cl)c1	i	i	i	i	i	65
COC(=O)c1cc(OC)c(OC)cc1NC(=O)Nc1ccc(OC)cc1OC	i	i	i	84	i	68
O=C(Nc1nnc(-c2ccccc2)o1)Nc1ccccc1Cl	i	i	i	i	i	56
O=C(Nc1ccn(Cc2c(F)c(F)c(F)c(F)c2F)n1)c1cccc(Cn2cc([N+](=O)[O-])cn2)c1	i	i	nt	i	i	i
Cc1ccccc1NS(=O)(=O)c1cccc(-c2nnc(-c3ccccc3)o2)c1	i	i	i	i	i	i
CCCOC(=O)c1ccc2c(c1)C(=O)N(c1ccccc1)C2=O	i	i	i	i	i	i
COc1ccccc1OC(=O)C1CC(=O)N(c2ccc(Cl)cc2)C1 (stereo not drawn)	i	i	i	i	i	i
SMILES	CYP2C19 activ	CYP2C9 act	tolC growth inh	CYP2C9 inh	Ecoli WT expand	CYP2C19 inhib
COc1ccc(C2=NOC(C(=O)N3CCCc4ccccc43)C2)cc1 (stereo not drawn)	i	2.2	i	i	i	i
O=C(CC(NS(=O)(=O)c1ccc(Cl)cc1)c1ccco1)NCc1cccnc1 (stereo not drawn)	i	i	i	70	i	88
CCCCC(=O)Nc1nnc(SCC(=O)N2CCN(c3ccccc3OC)CC2)s1	i	i	i	i	i	i
CCc1nnc(SCC(=O)N2CCCc3ccccc32)nc1CC	i	i	i	56	i	78
COc1ccc(C(=O)NC2CCN(C(=S)Nc3cccc(C)c3C)CC2)cc1	i	i	nt	i	i	i
COc1ccc(C2C3=C(CC(C)(C)CC3=O)Oc3ncn(Cc4ccccc4)c(=N)c32)cc1 (stereo not drawn)	i	i	nt	i	i	i
O=C(NCc1cccs1)C1CCN(c2ccc(S(=O)(=O)N3CCOCC3)cc2Cl)CC1	i	i	i	58.5	i	i
